Measurements: ChEMBL document CHEMBL3352430, “4-Aminopyridyl-based CYP51 inhibitors as anti-Trypanosoma cruzi drug leads with improved pharmacokinetic profile and in vivo potency” (J Med Chem, 2014)

Test system: Heart
Assay: Drug uptake in mouse heart at 50 mg/kg, po in 20% Kolliphor measured at 8 hrs post dose
Type: ADME, organism-based
Set-up: dose 50 mg/kg, route oral
Conditions: in vivo; call rule not given here
In short: (§1)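 Female Swiss Webster mice, 8 weeks old, given a single 50 mg/kg oral gavage dose in 20% HPβCD or 20% Kolliphor. Tissues taken from three mice at 2 and 8 h post dose. Homogenized by probe sonication in PBS (1:4 w/v), protein precipitated with acetonitrile, and compound measured by LC-MS/MS in μM.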
For `O=C(N[C@H](Cc1c[nH]c2ccccc12)C(=O)Nc1ccncc1)c1ccc(-c2ccc(F)c(Cl)c2)cc1F`, the Drug uptake was “Active”.

Test system: Heart
Assay: Drug uptake in mouse heart at 50 mg/kg, po in 20% HP-beta-CD measured at 8 hrs post dose
Type: ADME, organism-based
Set-up: dose 50 mg/kg, route oral
Conditions: in vivo
In short: as §1
With `O=C(N[C@H](Cc1c[nH]c2ccccc12)C(=O)Nc1ccncc1)c1ccc(-c2ccc(F)c(Cl)c2)cc1F` the Drug uptake was “Active”.

Test system: not listed separately
Assay: Clearance in mouse at 50 mg/kg, po in 20% Kolliphor
Type: ADME, organism-based
Set-up: dose 50 mg/kg, route oral
Conditions: in vivo
In short: (§2)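 Female Swiss Webster mice, 8 weeks old, given one oral gavage dose of 50 mg/kg as a 10 mg/mL preparation in the named vehicle (20% HPβCD suspension or 20% Kolliphor). Plasma sampled at about 0.25, 0.5, 1, 2, 4, 6, 8, 12 and 24 h, n = 3 per time point. Protein precipitated with 5 volumes acetonitrile, filtered, then LC-MS/MS. Values are averages of three mice.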
With `O=C(N[C@H](Cc1c[nH]c2ccccc12)C(=O)Nc1ccncc1)c1ccc(-c2ccc(F)c(Cl)c2)cc1F` the CL/F was 9.28 mL/min/kg.

Test system: C2C12
Assay: Cytotoxicity against mouse C2C12 cells up to 10 uM
Type: cell-based
Conditions: not given
In short: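 Mouse C2C12 myoblasts infected with T. cruzi CA-I/72, then exposed at 24 h postinfection to compound at 10 μM down to 5 pM in 5-fold steps for 72 h at 37 °C. Cells fixed in paraformaldehyde, stained with DAPI and scored by automated imaging. Triplicate wells; uninfected and infected untreated wells as controls.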
For `O=C(N[C@H](Cc1c[nH]c2ccccc12)C(=O)Nc1ccncc1)c1ccc(-c2ccc(F)c(Cl)c2)cc1F`, the Activity was “Non-toxic”.

Test system: Liver
Assay: Drug uptake in mouse liver at 50 mg/kg, po in 20% HP-beta-CD measured at 8 hrs post dose
Type: ADME, organism-based
Set-up: dose 50 mg/kg, route oral
Conditions: in vivo
In short: as §1
In the case of `O=C(N[C@H](Cc1c[nH]c2ccccc12)C(=O)Nc1ccncc1)c1ccc(-c2ccc(F)c(Cl)c2)cc1F`, the Drug uptake is reported as “Active”.

Test system: Intestine
Assay: Drug uptake in mouse intestine at 50 mg/kg, po in 20% HP-beta-CD measured at 8 hrs post dose
Type: ADME, organism-based
Set-up: dose 50 mg/kg, route oral
Conditions: in vivo
In short: as §1
In the case of `O=C(N[C@H](Cc1c[nH]c2ccccc12)C(=O)Nc1ccncc1)c1ccc(-c2ccc(F)c(Cl)c2)cc1F`, the Drug uptake is reported as “Active”.

Target: Cytochrome P450 2C9 (Homo sapiens, UniProt P11712)
Sequence (P11712 whole entry): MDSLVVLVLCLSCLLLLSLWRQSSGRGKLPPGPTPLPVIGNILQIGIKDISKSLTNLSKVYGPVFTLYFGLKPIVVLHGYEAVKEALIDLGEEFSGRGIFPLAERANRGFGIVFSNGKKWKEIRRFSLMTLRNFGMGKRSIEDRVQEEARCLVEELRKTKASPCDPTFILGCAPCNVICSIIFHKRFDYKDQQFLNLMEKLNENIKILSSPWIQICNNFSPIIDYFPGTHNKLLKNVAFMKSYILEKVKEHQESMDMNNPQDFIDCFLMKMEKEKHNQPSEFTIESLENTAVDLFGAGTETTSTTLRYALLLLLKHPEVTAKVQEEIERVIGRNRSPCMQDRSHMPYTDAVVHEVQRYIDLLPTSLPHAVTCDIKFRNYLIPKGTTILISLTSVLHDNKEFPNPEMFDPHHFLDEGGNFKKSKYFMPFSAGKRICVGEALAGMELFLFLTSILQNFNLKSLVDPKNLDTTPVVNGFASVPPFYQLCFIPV
Assay: Inhibition of CYP2C9 in human liver microsomes at 1 uM
Type: ADME
Conditions: not given
In the case of `O=C(N[C@H](Cc1c[nH]c2ccccc12)C(=O)Nc1ccncc1)c1ccc(-c2ccc(F)c(Cl)c2)cc1F`, the “inhibition (INH)” value is reported as 93%.

Test system: not listed separately
Assay: Half life in mouse at 50 mg/kg, po in 20% Kolliphor
Type: ADME, organism-based
Set-up: dose 50 mg/kg, route oral
Conditions: in vivo
In short: as §2
For `O=C(N[C@H](Cc1c[nH]c2ccccc12)C(=O)Nc1ccncc1)c1ccc(-c2ccc(F)c(Cl)c2)cc1F`, the half-life was 16.8 h.

Test system: not listed separately
Assay: Cmax in mouse at 50 mg/kg, po in 20% Kolliphor
Type: ADME, organism-based
Set-up: dose 50 mg/kg, route oral
Conditions: in vivo
In short: as §2
Compound `O=C(N[C@H](Cc1c[nH]c2ccccc12)C(=O)Nc1ccncc1)c1ccc(-c2ccc(F)c(Cl)c2)cc1F` has a Cmax of 17.8 µM.

Test system: not listed separately
Assay: Tmax in mouse at 50 mg/kg, po in 20% HP-beta-CD
Type: ADME, organism-based
Set-up: dose 50 mg/kg, route oral
Conditions: in vivo
In short: as §2
Work on `O=C(N[C@H](Cc1c[nH]c2ccccc12)C(=O)Nc1ccncc1)c1ccc(-c2ccc(F)c(Cl)c2)cc1F` yielded a Tmax of 2.67 h.

Test system: not listed separately
Assay: Drug uptake in mouse skeletal muscle at 50 mg/kg, po in 20% Kolliphor measured at 8 hrs post dose
Type: ADME, organism-based, Muscle tissue
Set-up: dose 50 mg/kg, route oral
Conditions: in vivo
In short: as §1
For `O=C(N[C@H](Cc1c[nH]c2ccccc12)C(=O)Nc1ccncc1)c1ccc(-c2ccc(F)c(Cl)c2)cc1F`, the Drug uptake was “Active”.

Test system: not listed separately
Assay: Half life in mouse at 50 mg/kg, po in 20% HP-beta-CD
Type: ADME, organism-based
Set-up: dose 50 mg/kg, route oral
Conditions: in vivo
In short: as §2
Compound `O=C(N[C@H](Cc1c[nH]c2ccccc12)C(=O)Nc1ccncc1)c1ccc(-c2ccc(F)c(Cl)c2)cc1F` has a half-life of 5.17 h.

Test system: Lung
Assay: Drug uptake in mouse lung at 50 mg/kg, po in 20% Kolliphor measured at 8 hrs post dose
Type: ADME, organism-based
Set-up: dose 50 mg/kg, route oral
Conditions: in vivo
In short: as §1
For `O=C(N[C@H](Cc1c[nH]c2ccccc12)C(=O)Nc1ccncc1)c1ccc(-c2ccc(F)c(Cl)c2)cc1F`, the Drug uptake was “Active”.

Test system: not listed separately
Assay: Cmax in mouse at 50 mg/kg, po in 20% HP-beta-CD
Type: ADME, organism-based
Set-up: dose 50 mg/kg, route oral
Conditions: in vivo
In short: as §2
`O=C(N[C@H](Cc1c[nH]c2ccccc12)C(=O)Nc1ccncc1)c1ccc(-c2ccc(F)c(Cl)c2)cc1F` gave a Cmax of 5.88 µM.

Target: T1, Cytochrome P450 1A2 (Homo sapiens, UniProt P05177)
T1 sequence (P05177 whole entry): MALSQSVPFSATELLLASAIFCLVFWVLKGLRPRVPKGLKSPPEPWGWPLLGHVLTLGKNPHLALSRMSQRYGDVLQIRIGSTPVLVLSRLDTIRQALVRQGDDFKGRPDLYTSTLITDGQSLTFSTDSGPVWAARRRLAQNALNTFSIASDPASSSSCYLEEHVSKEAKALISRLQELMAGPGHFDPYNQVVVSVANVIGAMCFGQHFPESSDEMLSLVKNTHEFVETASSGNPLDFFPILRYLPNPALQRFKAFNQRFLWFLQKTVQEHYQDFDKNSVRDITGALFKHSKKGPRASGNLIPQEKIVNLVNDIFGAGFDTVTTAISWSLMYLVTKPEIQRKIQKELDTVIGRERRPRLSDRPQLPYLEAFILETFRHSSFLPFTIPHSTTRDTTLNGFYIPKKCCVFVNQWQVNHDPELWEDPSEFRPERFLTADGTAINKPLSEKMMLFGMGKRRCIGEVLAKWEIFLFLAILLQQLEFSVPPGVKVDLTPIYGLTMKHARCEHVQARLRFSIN
Assay: Inhibition of CYP1A2 in human liver microsomes at 1 uM
Type: ADME
Conditions: not given
For `O=C(N[C@H](Cc1c[nH]c2ccccc12)C(=O)Nc1ccncc1)c1ccc(-c2ccc(F)c(Cl)c2)cc1F`, the “inhibition (INH)” value was 2%.

Target: Cytochrome P450 2D6 (Homo sapiens, UniProt P10635)
Sequence (P10635 whole entry): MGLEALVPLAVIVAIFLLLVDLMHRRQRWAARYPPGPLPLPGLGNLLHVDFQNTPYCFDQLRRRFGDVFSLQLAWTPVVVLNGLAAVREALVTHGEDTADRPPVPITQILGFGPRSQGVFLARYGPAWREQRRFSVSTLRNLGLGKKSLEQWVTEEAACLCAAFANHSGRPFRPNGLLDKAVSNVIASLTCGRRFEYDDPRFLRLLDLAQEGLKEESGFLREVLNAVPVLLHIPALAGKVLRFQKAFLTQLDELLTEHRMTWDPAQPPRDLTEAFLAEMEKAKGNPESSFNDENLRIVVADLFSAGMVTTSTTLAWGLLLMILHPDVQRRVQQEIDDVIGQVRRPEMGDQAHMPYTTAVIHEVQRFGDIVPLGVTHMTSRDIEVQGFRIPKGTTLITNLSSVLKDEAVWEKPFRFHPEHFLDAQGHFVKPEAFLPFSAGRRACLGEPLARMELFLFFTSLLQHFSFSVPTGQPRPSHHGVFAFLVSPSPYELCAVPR
Assay: Inhibition of CYP2D6 in human liver microsomes at 1 uM
Type: ADME
Conditions: not given
With `O=C(N[C@H](Cc1c[nH]c2ccccc12)C(=O)Nc1ccncc1)c1ccc(-c2ccc(F)c(Cl)c2)cc1F` the “inhibition (INH)” value was 29%.

Test system: not listed separately
Assay: AUClast in mouse at 50 mg/kg, po in 20% HP-beta-CD
Type: ADME, organism-based, Plasma
Set-up: time 0 - last, dose 50 mg/kg, route oral
Conditions: plasma
In short: as §2
In the case of `O=C(N[C@H](Cc1c[nH]c2ccccc12)C(=O)Nc1ccncc1)c1ccc(-c2ccc(F)c(Cl)c2)cc1F`, the AUC(0-t) is reported as 30.2 µM·h.
